From publication PMC3966493 (Chemistry & biology, 2013) come the findings set out here.

Assay [1] addresses T1, EphA4 LBD (Homo sapiens, UniProt P54764). Briefly: Protein NMR 2D [15N,1H]-HSQC chemical shift perturbation / titration. It counts as binding. As to conditions: for binding of individual side-chain fragments by 2D HSQC: perturbations observable only at higher ligand concentrations (3 mM). Summed up: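 15N-labelled EphA4 LBD (M9 medium with (15NH4)2SO4) at 50 µM was used. 2D [15N,1H]-HSQC spectra (32 scans, 2,048 × 128 complex points, 300 K) were recorded with and without test compound. Shifts were computed as Δδ = √[(Δ1H)² + (0.17·Δ15N)²]. For Kd, compound was titrated stepwise and Δδ was fitted to a quadratic binding equation.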

Assay [2] has as its target T1, EphA4 LBD. Description: Fluorescence polarization assay. It counts as binding. As to conditions: 5 µM FITC-KYL, 2 µM EphA4 LBD. The gist of the method:
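Human EphA4 LBD (residues 29–209), His-tag purified from E. coli Rosetta-gami (DE3), at 2 µM final, was preincubated 10 min at room temperature with varying test compound in PBS pH 7.2. N-terminally FITC-labelled KYL peptide (5 µM final) was added. After 30 min at room temperature, polarization (mP) was read at ex/em 480/535 nm. Unlabelled KYL served as positive control, DMSO as negative.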

The target of assay [3] is human EphA4 ligand-binding domain (residues 29-209) (human, UniProt P54764 29-209). Briefly: fluorescence polarisation. (Polarisation of emitted light reports the rotation of a fluorescent probe.)

Ends that are not written are not given here. * marks the point of attachment. FITC = O=C1OC2(c3ccc(O)cc3Oc3cc(O)ccc32)c2ccc(NC(=S)*)cc21

T1 sequence (P54764 29-209): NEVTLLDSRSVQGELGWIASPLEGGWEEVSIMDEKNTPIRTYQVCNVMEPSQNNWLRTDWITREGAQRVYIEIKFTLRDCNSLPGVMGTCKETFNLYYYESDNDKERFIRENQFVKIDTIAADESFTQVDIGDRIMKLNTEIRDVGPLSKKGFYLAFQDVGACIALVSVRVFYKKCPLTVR
human EphA4 ligand-binding domain (residues 29-209), sequence (P54764 29-209): as above

Consider `Cc1c[nH]c2ccccc12` [3-methylindole], for which, in assay [1], the “binding of individual side-chain fragments by 2D HSQC” value is given as “weak binding affinities”.

Take `Cc1ccc(Cl)cc1` [4-chlorotoluene]: the “binding of individual side-chain fragments by 2D HSQC” value in assay [1] was “weak binding affinities”.

For the molecule KYLP, in assay [2], the “IC50 by FPA” value was “inactive”. Also, the “binding by 2D [15N,1H]-HSQC chemical shift perturbation” value in assay [1] (50 µM EphA4 LBD, 100 µM compound) was “inactive”.

For {FITC}-KYLPYWPVLSSL [FITC-labeled KYL peptide], the binding result in assay [3] is “binds”.
